A short description of test [1]: reduced viability of SK-BR-3 breast cancer cells – cell-based, 24 h, human, pilot screen (AID 572;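 active means viability at or below 10% of carrier control in both of two separate runs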;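 further: compound exposure lasted between 18 and 24 h rather than exactly 24 h; 100% = carrier-treated control wells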). The settings on record: SK-BR-3 viability, CellTiter-Glo luminescence, at 10 µM, stronger effect = lower value. Background: Cellular ATP, detected with luciferase, serves as a proxy for viable cell number.
A short description of test [2]: HUVEC growth inhibition – cell-based, human, primary screen (AID 575;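 active means viability at or below 30% in both replicate assays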;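 further: 100% = median of untreated cell wells with 0.1% DMSO on each plate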). Particulars: HUVEC proliferation, CellTiter-Glo luminescence, 72 h; at 10 µM; stronger effect = lower value. The method, boiled down: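 Test system: primary human umbilical vein endothelial cells; medium: endothelial basal medium with 2% FBS plus growth supplements; dosing: 10 µM compound only; times: 72 h treatment at 37 °C; signal: CTG luminescence; read-out: % viability relative to median vehicle-well signal on each plate; control set: vehicle and MePR control wells; plate: 384-well, collagen-coated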

Test [3] can be described thus: H69AR cell proliferation blockers – human, duplicate replicates, primary screen (AID 580).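 Further: 100% = mean luminescence of untreated wells and 0% = no signal.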 The settings on record: H69AR lung tumor cells viability, ATP luminescence, 72 h; at 10 µM; stronger effect = lower value.
The nature of test [4]: MRP1 drug-resistance reversers in H69AR cells – cell-based, doxorubicin co-treatment, pilot screen (AID 601;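 active means viability loss from added drug above about 55%, and viability with drug at most 40%, in both replicates, limit read from the data, passing the limit was not always enough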). Particulars: CellTiter-Glo, 72 h, at 10 µM; for differential viability (reversal): stronger effect = higher value.
Test [5] is described as follows: yeast transport mutant growth inhibition pilot in 384-well plates, post-Golgi transport modulator project (AID 636; in the data active means inhibition above about 31%). Particulars: absorbance 615 nm, about 18 h, stronger effect = higher value.
The nature of test [6]: growth suppression of yeast trafficking mutant, preliminary HTS, modulators of trafficking downstream of Golgi apparatus project, 1536-format plate, OD 615 nm (AID 637; in the data active means inhibition above about 30%). The settings on record: yeast transport mutant growth, absorbance 615 nm, 18 h; stronger effect = higher value.
Setting [7] is: H69AR cells + 2 uM doxorubicin, measured here: viability with 2 uM doxorubicin, stronger effect = lower value.
The mark [8] stands for this setting: H69AR cells, compound alone cytotoxicity.

Activity calls are given as the source filed them.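 How the source made its calls, unless noted: active means viability at or under a set limit in both replicates, limit being median viability minus 3 SD (cut at about 48% in these data, passing the limit was not always enough); inconclusive means at or under the limit in just one replicate; inactive means at or above the limit in both replicates.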

On to `Cc1ccc(S(=O)(=O)NCC(c2cccnc2)N(C)C)cc1` (centres undefined), for which the viability was 96% (inactive) in test [1]; 109% (inactive) in test [2]; 95.1% (inactive) in test [3]; 103% in test [4] (setting [7]); 95.1% in test [4] (setting [8]). Also, in test [4] (H69AR cells + 2 uM doxorubicin), the differential viability (reversal) is -8.1% (inactive). Moreover, the values for the inhibition in test [5] and in test [6] were -5.75% (inactive) and 1.82% (inactive), respectively.
On to `CCN1C(=O)/C(=C/N(C)c2ccccc2)OC1=S`, for which the viability in test [1] was 97% (inactive); in test [2] it was 91.5% (inactive); in test [3], 93.7% (inactive); in test [4] (setting [7]), 94.7%; in test [4] (setting [8]), 93.7%. The differential viability (reversal) in test [4] (H69AR cells + 2 uM doxorubicin) is -0.96% (inactive). Moreover, the inhibition was -2.6% (inactive) in test [5] and 8.18% (inactive) in test [6].
In the case of `COC(=O)c1ccc(CSc2nnnn2Cc2ccccc2)cc1`, the viability is 111% (inactive) in test [1]; 98.6% (inactive) in test [2]; 86% (inactive) in test [3]; 85.2% in test [4] (setting [7]); 86% in test [4] (setting [8]). Further, the differential viability (reversal) in test [4] (H69AR cells + 2 uM doxorubicin) is 0.715% (inactive). In addition, the inhibition in test [5] is -4.13% (inactive); in test [6] it was -2.36% (inactive).
Regarding `Cc1cc(NC(=O)CSc2nc(CCC3CCCC3)nc3ccccc23)no1`, the viability in test [1] was 92% (inactive); in test [2], 92.2% (inactive); in test [3], 22.3% (active); in test [4] (setting [7]), 23.4%; in test [4] (setting [8]), 22.3%. The differential viability (reversal) in test [4] (H69AR cells + 2 uM doxorubicin) is -1.14% (inactive). The inhibition in test [5] was -2.86% (inactive); in test [6], -5.08% (inactive).
With `Cc1ccc(-n2nc3cc(Cl)c(NC(=O)c4ccco4)cc3n2)cc1`, the viability was 116% (inactive) in test [1]; 92.6% (inactive) in test [2]; 42.7% (active) in test [3]; 48.7% in test [4] (setting [7]); 42.7% in test [4] (setting [8]). Besides, the differential viability (reversal) in test [4] (H69AR cells + 2 uM doxorubicin) is -5.97% (inactive). Besides, the inhibition was -7.53% (inactive) in test [5] and 2.7% (inactive) in test [6].
Consider `CCOC(=O)c1c2n(c3ccc(O)cc13)CCCCC2`, for which the viability is 111% (inactive) in test [1]; 89.7% (inactive) in test [2]; 82.4% (inactive) in test [3]; 80.6% in test [4] (setting [7]); 82.4% in test [4] (setting [8]). In addition, the differential viability (reversal) in test [4] (H69AR cells + 2 uM doxorubicin) was 1.8% (inactive). The inhibition in test [5] was -7.47% (inactive); in test [6], 0% (inactive).
As for `O=C(CN1CCN(c2ccc(F)cc2)CC1)OCc1ccccc1`, the viability in test [1] was 95% (inactive); in test [2], 105% (inactive); in test [3] it was 92.6% (inactive); in test [4] (setting [7]) it was 84.7%; in test [4] (setting [8]) it was 92.6%. Also, in test [4] (H69AR cells + 2 uM doxorubicin), the differential viability (reversal) is 7.9% (inactive). The inhibition in test [5] was -4.4% (inactive); in test [6], 3.64% (inactive).
Turning to `CS(=O)(=O)N1CCCC(C(=O)N2CCOCC2)C1` (centres undefined), the viability is 97% (inactive) in test [1]; 108% (inactive) in test [2]; 98.3% (inactive) in test [3]; 94.2% in test [4] (setting [7]); 98.3% in test [4] (setting [8]). Besides, the differential viability (reversal) in test [4] (H69AR cells + 2 uM doxorubicin) was 4.13% (inactive). Also, the inhibition in test [5] was -2.6% (inactive); in test [6], -1.15% (inactive).
For `O=C(c1ccco1)N1CCN(CC2CC3C=CC2C3)CC1` (centres undefined), the viability in test [1] was 91% (inactive); in test [2], 110% (inactive); in test [3], 95.8% (inactive); in test [4] (setting [7]), 90.1%; in test [4] (setting [8]), 95.8%. The differential viability (reversal) in test [4] (H69AR cells + 2 uM doxorubicin) was 5.7% (inactive). For the same compound, the inhibition in test [5] is -1.43% (inactive); in test [6] it was -2.13% (inactive).
Turning to `CC1CN(C(=O)CSc2ncnc3sccc23)CC(C)O1` (centres undefined), the viability in test [1] was 80% (inactive); in test [2] it was 103% (inactive); in test [3], 99.6% (inactive); in test [4] (setting [7]), 102%; in test [4] (setting [8]), 99.6%. Moreover, in test [4] (H69AR cells + 2 uM doxorubicin), the differential viability (reversal) was -2.15% (inactive). For the same compound, the values for the inhibition in test [5] and in test [6] were -5.75% (inactive) and 0% (inactive), respectively.
Take `Cc1cc(NS(=O)(=O)Cc2ccccc2)cc(C)c1OCC(=O)N1CCOCC1`: the viability was 95% (inactive) in test [1]; 92.1% (inactive) in test [2]; 94.6% (inactive) in test [3]; 74.4% in test [4] (setting [7]); 94.6% in test [4] (setting [8]). In addition, in test [4] (H69AR cells + 2 uM doxorubicin), the differential viability (reversal) was 20.2% (inactive). Also, the inhibition in test [5] is -0.52% (inactive); in test [6] it was 0% (inactive).
As to `O=c1c(O)c(-c2ccc(O)cc2O)oc2cc(O)cc(O)c12`, the viability in test [1] was 94% (inactive); in test [2], 97.5% (inactive); in test [3] it was 97.4% (inactive); in test [4] (setting [7]) it was 99.6%; in test [4] (setting [8]), 97.4%. Moreover, in test [4] (H69AR cells + 2 uM doxorubicin), the differential viability (reversal) is -2.28% (inactive). In addition, the values for the inhibition in test [5] and in test [6] were -3.77% (inactive) and -1.33% (inactive), respectively.
Consider `CCN(CC)C(c1ccc(C)cc1)c1nnnn1C1CCCCC1` (centres undefined), for which the viability in test [1] was 64% (inactive); in test [2], 102% (inactive); in test [3] it was 75.5% (inactive); in test [4] (setting [7]) it was 68.5%; in test [4] (setting [8]), 75.5%. Further, the differential viability (reversal) in test [4] (H69AR cells + 2 uM doxorubicin) is 7% (inactive). Also, the inhibition in test [5] is -6.13% (inactive); in test [6] it was -4.73% (inactive).
Turning to `Clc1ccc2c(c1)C(N1CCNCC1)=Nc1ccccc1O2`, the viability in test [1] is 73% (inactive); in test [2], 46% (inactive); in test [3], 84.4% (inactive); in test [4] (setting [7]) it was 73%; in test [4] (setting [8]), 84.4%. In test [4] (H69AR cells + 2 uM doxorubicin), the differential viability (reversal) is 11.4% (inactive). Further, the inhibition is -1.3% (inactive) in test [5] and -3.83% (inactive) in test [6].
`CC1CCCCN1C(=O)Cn1nnc(-c2cccnc2)n1` (centres undefined): the viability in test [1] was 92% (inactive); in test [2], 97.2% (inactive); in test [3] it was 103% (inactive); in test [4] (setting [7]) it was 94.6%; in test [4] (setting [8]), 103%. In test [4] (H69AR cells + 2 uM doxorubicin), the differential viability (reversal) is 8.68% (inactive). Moreover, the inhibition in test [5] is -7.81% (inactive); in test [6], -1.13% (inactive).
As to `CC1(C)CN=C(N2CCN(c3ncnc4sc5c(c34)CCCC5)CC2)S1`, the viability in test [1] was 72% (inactive); in test [2], 54.2% (inactive); in test [3], 77.3% (inactive); in test [4] (setting [7]) it was 85.6%; in test [4] (setting [8]) it was 77.3%. Also, the differential viability (reversal) in test [4] (H69AR cells + 2 uM doxorubicin) is -8.36% (inactive). Also, the inhibition in test [5] was -1.15% (inactive); in test [6], 0.83% (inactive).
Take `COc1ccc(CC(=O)Nc2cc(Cl)ccc2O)cc1`: the viability in test [1] is 110% (inactive); in test [2], 84.5% (inactive); in test [3] it was 81.1% (inactive); in test [4] (setting [7]) it was 80.4%; in test [4] (setting [8]), 81.1%. The differential viability (reversal) in test [4] (H69AR cells + 2 uM doxorubicin) is 0.69% (inactive). Moreover, the inhibition in test [5] is -4.53% (inactive); in test [6], -3.09% (inactive).
`CN(C)CC(C(=O)c1ccccc1)c1ccccc1` (centres undefined): the viability in test [1] was 30.5%; in test [2], 53.4% (inactive); in test [3] it was 1.17% (active); in test [4] (setting [7]), 1.68%; in test [4] (setting [8]) it was 1.17%. Also, the differential viability (reversal) in test [4] (H69AR cells + 2 uM doxorubicin) was -0.515% (inactive). The inhibition in test [5] was 2.95% (inactive); in test [6], -4.33% (inactive).
For `CC1CNCCN1S(=O)(=O)c1cccc2cnccc12` (centres undefined), the viability in test [1] was 100% (inactive); in test [2] it was 84.4% (inactive); in test [3] it was 102% (inactive); in test [4] (setting [7]), 96.2%; in test [4] (setting [8]), 102%. Also, the differential viability (reversal) in test [4] (H69AR cells + 2 uM doxorubicin) was 5.87% (inactive). For the same compound, the results for the inhibition in test [5] and in test [6] were 1.3% (inactive) and -1.83% (inactive), respectively.
With `O=C(CCn1cccc1)N1CCc2ccccc21`, the viability is 104% (inactive) in test [1]; 83% (inactive) in test [2]; 101% (inactive) in test [3]; 87.6% in test [4] (setting [7]); 101% in test [4] (setting [8]). Also, in test [4] (H69AR cells + 2 uM doxorubicin), the differential viability (reversal) was 13.3% (inactive). Also, the inhibition in test [5] is -2.08% (inactive); in test [6], 2.13% (inactive).
As for `O=C(Nc1ccccc1-c1ccccc1)NC1CCN(C(=O)N2CCOCC2)CC1`, the viability in test [1] was 108% (inactive); in test [2], 95.9% (inactive); in test [3], 103% (inactive); in test [4] (setting [7]), 99.5%; in test [4] (setting [8]), 103%. In addition, the differential viability (reversal) in test [4] (H69AR cells + 2 uM doxorubicin) was 3.68% (inactive). In addition, the inhibition is -3.29% (inactive) in test [5] and 4.03% (inactive) in test [6].
`O=C(CCn1c(=O)sc2ccccc21)NCc1ccc2c(c1)OCO2`: the viability was 75% (inactive) in test [1]; 111% (inactive) in test [2]; 99.9% (inactive) in test [3]; 91.5% in test [4] (setting [7]); 99.9% in test [4] (setting [8]). For the same compound, the differential viability (reversal) in test [4] (H69AR cells + 2 uM doxorubicin) was 8.43% (inactive). For the same compound, the inhibition in test [5] was -0.81% (inactive); in test [6], -2.91% (inactive).
Consider `O=C(Nc1ccc(NC(=O)c2ccco2)nc1)c1cccnc1`, for which the viability in test [1] is 102% (inactive); in test [2] it was 121% (inactive); in test [3], 88.7% (inactive); in test [4] (setting [7]) it was 90.6%; in test [4] (setting [8]), 88.7%. For the same compound, the differential viability (reversal) in test [4] (H69AR cells + 2 uM doxorubicin) was -1.89% (inactive). The inhibition in test [5] was -7.4% (inactive); in test [6] it was 0.65% (inactive).

What is called viability is a read-out of living cells in per cent, often relative to untreated cells. By inhibition is commonly meant the change of the read-out against control, counted positive when it falls.

These data come from PubChem BioAssay.
